The text below walks through data of ChEMBL document CHEMBL1137645, “Functional characterization of TcaA: minimal requirement for teicoplanin susceptibility and role in Caenorhabditis elegans virulence” (2007).

Assay type in all cases: functional, organism-based
In assay [1] the test system is Staphylococcus aureus. The assay can be described thus: Induction of VraSR-dependent tcaA gene expression in Staphylococcus aureus N315 at 10 ug/mL after 30 mins by Northern blot analysis. The gist of the method:
(§1)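 Total RNA, 10 µg per sample, was separated on a 1.5% agarose–20 mM guanidine thiocyanate gel in 1x TBE, then Northern blotted.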

The test system of assay [2] is Staphylococcus aureus. Briefly: Induction of VraSR-dependent tcaA gene expression in Staphylococcus aureus N315 at 16 ug/mL after 30 mins by Northern blot analysis. The gist of the method: as §1
In assay [3] the test system is Staphylococcus aureus. Briefly: Induction of VraSR-dependent tcaA gene expression in Staphylococcus aureus KVR expressing N315 delta-vraSr mutant at 10 ug/mL after 30 mins by Northern blot analysis. Put shortly:
as §1

The subject of assay [4] is Staphylococcus aureus. Briefly: Induction of VraSR-dependent tcaA gene expression in Staphylococcus aureus KVR expressing N315 delta-vraSr mutant at 2 ug/mL after 30 mins by Northern blot analysis. The gist of the method:
as §1

Calls of active or inactive are those of the source. No cut-off for these calls is given here.

In the case of `Cc1onc(-c2ccccc2)c1C(=O)N[C@@H]1C(=O)N2[C@@H]1SC(C)(C)[C@@H]2C(=O)O`, the outcome with Staphylococcus aureus [1] and with Staphylococcus aureus [2] was Active. Further, the outcome in the assay with Staphylococcus aureus [3] and in the assay with Staphylococcus aureus [4] was inactive.
Turning to `CN[C@H](CC(C)C)C(=O)N[C@H]1C(=O)N[C@@H](CC(N)=O)C(=O)N[C@H]2C(=O)N[C@H]3C(=O)N[C@H](C(=O)N[C@H](C(=O)O)c4cc(O)cc(O)c4-c4cc3ccc4O)[C@H](O)c3ccc(c(Cl)c3)Oc3cc2cc(c3O[C@@H]2O[C@H](CO)[C@@H](O)[C@H](O)[C@H]2O[C@H]2C[C@](C)(N)[C@H](O)[C@H](C)O2)Oc2ccc(cc2Cl)[C@H]1O`, the result in the assay on Staphylococcus aureus [1] and in the assay with Staphylococcus aureus [2] was Active. In addition, the outcome in the assay with Staphylococcus aureus [3] and with Staphylococcus aureus [4] was inactive.
